System: A549
Assay: Anticancer activity against human A549 cells at 1 nM after 12 hrs
Type: functional
Details: A549, 12 h
Procedure, shortened: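 A-549 cells seeded at 10,000 cells/well in 96-well plates, recovered overnight in 5% CO2, then exposed 12 h to compound at 1 nM/ml (in 1% DMSO in PBS). MTT added from a 5 mg/ml PBS stock, 5 h at 37 °C, medium removed, formazan dissolved in DMSO for 5 min at 37 °C. Growth inhibition read at 550 nm; duplicate runs.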

Structure (SMILES)	inhibition at 0.001 µM
Cc1cc(=O)n2nc3c(C#N)c(C(F)(F)F)cc(-c4ccccc4)c3c2[nH]1	0.44%
Cc1cc(-c2ccccc2)nc2c3c(C(F)(F)F)cc(-c4ccccc4)c(C#N)c3nn12	13.3%
Cc1cc(C)n2nc3c(C#N)c(-c4ccccc4)cc(C(F)(F)F)c3c2n1	3.74%
N#Cc1c(C(F)(F)F)cc(-c2ccccc2)c2c1nn1c(-c3ccccc3)cc(-c3ccccc3)nc21	5.96%
Cc1ccc(-c2cc(C(F)(F)F)n3nc4c(C#N)c(C(F)(F)F)cc(-c5ccccc5)c4c3n2)cc1	6.77%
N#Cc1c(C(F)(F)F)cc(-c2ccccc2)c2c1nn1c(C(F)(F)F)cc(C(F)(F)F)nc21	10.2%
CCOC(=O)c1cnc2c3c(-c4ccccc4)cc(C(F)(F)F)c(C#N)c3nn2c1N	11%
N#Cc1c(-c2ccccc2)cc(C(F)(F)F)c2c1nn1c(C(F)(F)F)cc(C(F)(F)F)nc21	4.54%
Cc1cc(-c2ccccc2)n2nc3c(C#N)c(C(F)(F)F)cc(-c4ccccc4)c3c2n1	4.8%
N#Cc1c(-c2ccccc2)cc(C(F)(F)F)c2c1nn1c(C(F)(F)F)cc(-c3ccccc3)nc21	16.2%
N#Cc1c(C(F)(F)F)cc(-c2ccccc2)c2c1nn1c(C(F)(F)F)cc(-c3ccccc3)nc21	8.9%
CCOC(=O)c1cnc2c3c(-c4ccccc4)cc(C(F)(F)F)c(C#N)c3nn2c1O	8.24%
CCOC(=O)c1cnc2c3c(C(F)(F)F)cc(-c4ccccc4)c(C#N)c3nn2c1N	10.7%
Cc1cc(C(F)(F)F)n2nc3c(C#N)c(C(F)(F)F)cc(-c4ccccc4)c3c2n1	6.44%
COc1cc([C@@H]2c3cc4c(cc3[C@@H](O[C@@H]3O[C@@H]5CO[C@@H](C)O[C@H]5[C@H](O)[C@H]3O)[C@H]3COC(=O)[C@H]23)OCO4)cc(OC)c1O [ETOPOSIDE]	1.15%
